The list is a sample of the results.
Apaf-1 act: activators of human Apaf-1 apoptosome, primary screen, biochemical, DEVD-Rh110 fluorescence, uHTS | 330,000 compounds, 0.31% hits | activity change, negative = activation, % at 20 µM | Apaf-1 apoptosome caspase-3 activation; active compounds read low;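 active = activity change at or below -40% at 20 µM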
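Schedule: 30 min preincubation, 50 min reaction, room temperature / System: biochemical Apaf-1 apoptosome reconstitution / Medium: 20 mM HEPES pH 7.5 with CHAPS, BSA / Evaluation: Caspase-3 cleavage activity downstream of Apaf-1 activation / Detection: Caspase-3-released Rh110 fluorescence, 540 nm emission, 480 nm excitation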
Rh110 interf act: Rh110 fluorescence interference by putative Apaf-1 activators, confirmation, artefact control for Apaf-1 activator project, biochemical, 20 µM; shares compounds with Apaf-1 act; quenched caspase reaction, Ex480/Em540; fluorescence interference (activity change), % at 20 µM, hits read low; 980 tested, under 10 active; AID 504616, 2011;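 active = mean activity change at or below -40% when tested at 20 µM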
Apaf-1 act conf2: Apaf-1 activators, single-dose retest, confirmation, biochemical, fluorescence, DEVD-Rh110, 20 µM; reconstituted apoptosome caspase-3 activity; active compounds read low; shares compounds with Apaf-1 act; activity change, negative = activation, % at 20 µM; 980 compounds, 5% hits;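 active = mean activity change at or below -40%, meaning activation of 40% or more, at 20 µM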
Starred values were filed as active, the others as inactive; x = no result given.

SMILES	Apaf-1 act	Rh110 interf act	Apaf-1 act conf2
O=C(O)CC(NC(=O)c1sc2ccccc2c1Cl)c1ccc(OC2CCCC2)cc1 (stereo not drawn)	44.4	x	x
O=CNn1cnc2c(oc3nc(-c4ccccc4)cc(-c4ccco4)c32)c1=O	-116.3*	8.0	-4.7
Nn1c(SCCOc2ccc(Cl)cc2)nnc1-c1cccnc1	-43.6*	12.7	15.6
Cc1ccc(S(=O)(=O)N2CCC(C(=O)OCC(=O)N(C)CC(=O)Nc3ccc(F)cc3)CC2)cc1C	51.6	x	x
CCN(CC(=O)Nc1cc(S(=O)(=O)N2CCOCC2)ccc1Cl)Cc1ccccc1	42.0	x	x
C[n+]1ccccc1/C=N/O	-0.1	x	x
COCCOC(=O)c1[nH]c2c(c1C)C(=O)C(C(=O)OC)C(C)C2 (stereo not drawn)	-67.6*	-2.6	9.7
COc1ccc(C(CNC(=O)c2cccc(S(=O)(=O)N(C)c3ccccc3)c2)N2CCCC2)cc1 (stereo not drawn)	43.5	x	x
COc1cc2sc3ccc(-c4ccc(N(C)C)nc4)cc3c(=O)c2cc1OC	43.9	x	x
O=C(Nc1cccc(CCc2ccccn2)c1)c1cc(F)c(F)cc1Cl	-109.1*	10.1	17.1
COc1cccc(CNC(=O)CN2C(=O)COc3ccc(S(=O)(=O)N4CCCC4)cc32)c1	-81.5*	0.1	6.4
Cn1ccnc1C(O)c1ccc(OCc2ccccc2)cc1 (stereo not drawn)	-354.7*	6.5	0.9
CCCCc1nc(N2CCN(C(=O)c3ccco3)CC2)c(C#N)c2c1CCCC2	41.8	x	x
C#CCOCCOCCOCCNc1nc(N2CCN(C(=O)[C@H](CCCCN)n3cc(CN)nn3)CC2)nc(N2CCN(C(=O)[C@H](CCCCN)n3cc(CN)nn3)CC2)n1	44.1	x	x
CCn1cc(C(=O)OCC(=O)OC2CC(C)CCC2C(C)C)c(=O)c2ccc(C)nc21 (stereo not drawn)	47.6	x	x
Cc1nc2ccc3nc(NC(=O)c4ccc(S(=O)(=O)N5CCOCC5)cc4)sc3c2s1	-80.1*	-6.9	-21.4
CCOc1ccc(-c2nnc(-c3ccncc3)o2)cc1	-420.8*	5.0	11.4
C#CCOCCOCCOCCNc1nc(N2CCN(C(=O)[C@H](CCCCN)n3cc([C@@H](N)CC(N)=O)nn3)CC2)nc(N2CCN(C(=O)[C@H](CCCCN)n3cc([C@@H](N)CC(N)=O)nn3)CC2)n1	55.2	x	x
Cc1ccc(SC(C)c2nc(-c3ccccc3)no2)cc1 (stereo not drawn)	-247.1*	0.4	12.0
Oc1c(Br)cc(/C=N/NC(=S)NCc2ccco2)cc1Br	-328.7*	-0.3	14.3
CC1(C)C=C2C(=NN(c3ccccc3)C(N)=C2C#N)CO1	47.4	x	x
Clc1ccc(-c2ccc(CNCC3CCCO3)o2)cc1 (stereo not drawn)	-130.6*	5.1	2.5
Oc1cccc(C=Nc2cccc3ccccc23)c1O	74.0	x	x
Cc1nc2sccn2c(=O)c1CCN1CCC(=C(c2ccc(F)cc2)c2ccc(F)cc2)CC1	42.3	x	x
S=c1[nH]nc(-c2ccncc2)n1/N=C/c1cn(-c2ccccc2)nc1-c1ccc(Cl)cc1	-59.2*	-0.6	-19.4
SMILES	Apaf-1 act	Rh110 interf act	Apaf-1 act conf2
NC1(C#Cc2ccc3oc(=O)c(-n4cc(-c5ccsc5)nn4)cc3c2)CCCCC1	47.7	x	x
S=C(Nc1ccc2nsnc2c1)N1CCCC1	98.4	x	x
CS(=O)(=O)N(CC(=O)Nc1c(F)cccc1F)Cc1ccccc1	-58.8*	6.5	14.0
COc1ccc(/C=C2/C(=O)N(c3cccc(F)c3)N=C2C)c(OC)c1	89.7	x	x
O=C(COC(=O)c1cc(Cl)ccc1Cl)NCCN1C(=O)CSC1=O	43.2	x	x
Cn1c(=O)[nH]c(=O)c2c1nc(Br)n2CC(O)COc1ccccc1 (stereo not drawn)	-50.1*	-3.0	13.4
COc1ccc(/C=N/Nc2cc(C)nc3ccc(Br)cc23)cc1	55.5	x	x
COc1nc(N/N=C/c2ccc(-c3ccccc3[N+](=O)[O-])o2)nc(N2CCOCC2)n1	54.4	x	x
COCCn1c(=S)[nH]c2cc(C(=O)N3CCN(c4cccc(Cl)c4)CC3)ccc2c1=O	-324.5*	7.5	24.5
C#CCOCCOCCOCCNc1nc(N2CCN(C(=O)CCCCCCCCCCNC(=O)Cn3cc(CCCCCN)nn3)CC2)nc(N2CCN(C(=O)CCCCCCCCCCNC(=O)Cn3cc(CCCCCN)nn3)CC2)n1	65.0	x	x
CC(=O)N(C1=C(N2CCOCC2)C(=O)c2ccccc2C1=O)c1ccc(C(=O)O)cc1	58.6	x	x
Cc1ccc(-n2nc3c(c2NC(=O)c2ccco2)CS(=O)(=O)C3)cc1C	-390.6*	-9.3	8.0
CCCCCNC(=O)c1cn(CC)c2cc(N3CCN(C)CC3)c(F)cc2c1=O	-72.1*	5.3	13.9
CC(=O)N1CCN(C(=S)Nc2ccc(SC(F)F)cc2)CC1	96.0	x	x
COc1ccc(NC(=O)CCl)cn1	67.2	x	x
Cc1ccc(-c2nn3c(-c4ccco4)nnc3c3ccccc23)cc1S(=O)(=O)NCC1CCCO1 (stereo not drawn)	66.1	x	x
NC(=O)C1CCN(C2=C(NS(=O)(=O)c3ccc(Br)cc3)C(=O)c3ccccc3C2=O)CC1	65.5	x	x
Oc1ccc2ccccc2c1CN1CCN(c2ccccc2F)CC1	-318.7*	-3.4	6.2
COc1ccc(OC)c(C2=NOC(C(=O)Nc3ccc4c(c3)OCCO4)C2)c1 (stereo not drawn)	41.7	x	x
CCCCC(=Nc1ccc(N)cc1)C1=C(O)C(C(=O)OC)C(C)(C)CC1=O (stereo not drawn)	61.6	x	x
COc1ccc(-c2nc(-c3ccccc3)c(-c3cccs3)[nH]2)cc1OC	-373.1*	2.4	14.9
COc1ccc(-c2cc(-c3ccc(F)cc3)nc(N3CCN(C)CC3)n2)cc1	65.3	x	x
COc1ccc2c(c1)Cc1sc(NC(=O)c3ccccc3)nc1-2	83.5	x	x
OC1C(O)C(O)C(O)C(O)C1O (stereo not drawn)	-0.7	x	x
Cc1cc2nc3ccc(N(C)C)cc3nc2cc1N	89.5	x	x
SMILES	Apaf-1 act	Rh110 interf act	Apaf-1 act conf2
CCN1CCN(Cc2ccc(NC(=O)c3ccc(C)c(NC(=O)C(=O)c4c[nH]c5ccccc45)c3)cc2C(F)(F)F)CC1	74.4	x	x
NC(=NCCCCCCN=C(N)/N=C(\N)Nc1ccc(Cl)cc1)/N=C(\N)Nc1ccc(Cl)cc1	75.7	x	x
Cc1c2ccccc2nc2c(F)c(NCCO)c(F)c(F)c12	53.8	x	x
COc1ccc2[nH]c3c(C)c4ccncc4c(C)c3c2c1	76.4	x	x
Cc1ccc(N2CCN(S(=O)(=O)c3cccs3)CC2C)cc1 (stereo not drawn)	62.2	x	x
Cc1cccc(N(Cc2ccccc2)C(=O)C2CCN(C(=O)c3ccccc3C)CC2)c1	48.5	x	x
N#C[C@@H]1[C@@H]2C(=O)N(c3ccc4c(c3)OCCO4)C(=O)[C@@H]2C2c3ccccc3C=CN21 (stereo partly drawn)	77.6	x	x
Fc1cccc(Cl)c1CNc1ccc(N2CCCC2)cc1	47.8	x	x
O=C(CSc1ccccn1)N1CCN(c2ccccc2)CC1	-49.0*	-9.6	6.2
NC(=NCCc1c[nH]c2ccccc12)NS(=O)(=O)c1ccc(F)cc1	-45.7*	2.6	2.1
COc1cc2c(C#N)c(N3CCc4ccccc4C3)nc(N)c2c(N)n1	94.3	x	x
COC(=O)CCC(=O)OC1(C)C(=O)C2=CN(CCCCO)C(c3ccc(OC)cc3)=CC2=C(Br)C1=O (stereo not drawn)	80.2	x	x

Bioassay records: PubChem BioAssay, Sanford-Burnham Center for Chemical Genomics
